Measurements from different studies.
Compare with care: the assays were run in different laboratories.
CD36: Platelet glycoprotein 4 (CD36, Homo sapiens, UniProt P16671)
LATS2: Serine/threonine-protein kinase LATS2 (LATS2, Homo sapiens, UniProt Q9NRM7)
AKR1B1: Aldo-keto reductase family 1 member B1 (AKR1B1, Homo sapiens, UniProt P15121)
TRPM8: Transient receptor potential cation channel subfamily M member 8 (TRPM8, Homo sapiens, UniProt Q7Z2W7)

Compound | target | observed | action | technique | pH | endpoint | value
N#Cc1ccc(O[C@H]2CC[C@H](NC(=O)c3ccc(N4CCC(CN5CCN(c6cc7c(cc6F)C(=O)N(C6CCC(=O)NC6=O)C7=O)CC5)CC4)nn3)CC2)cc1Cl (some centres unmarked) | CD36 | binding |  | SPR |  | Kd | 5.9 µM
Cc1cc(-c2ccnc3[nH]cc(F)c23)cc(F)c1[C@@]1(O)[C@H](C)CN(C2COC2)C[C@@H]1C | LATS2 | enzyme activity | inhibitor | radiometric |  | IC50 | 0.009 µM
CCCCC(=O)Nc1ccc(-c2ccc3ncn(CCC)c(=O)c3c2)cn1 | Phosphatidylinositol 5-phosphate 4-kinase type-2 gamma (PIP4K2C, Homo sapiens, UniProt Q8TBX8, del300-341) | binding |  | ITC |  | Kd | 0.123 µM
COc1cc(/C=N/NC(=S)N/N=C/c2ccc(Br)s2)ccc1Oc1ccnc2cc(Cl)ccc12 | AKR1B1 | enzyme activity | inhibitor | absorbance |  | IC50 | 17.7 µM
Cc1cc(-c2ccnc3[nH]cc(F)c23)cc(F)c1[C@@]1(O)[C@H](C)CN(C2CCS(=O)(=O)CC2)C[C@@H]1C | LATS2 | binding |  | TR-FRET |  | Kd | 0.0017 µM
COc1cc(/C=N/NC(=S)NN=Cc2ccc(CO)o2)ccc1Oc1ccnc2cc(Cl)ccc12 | AKR1B1 | enzyme activity | inhibitor | absorbance |  | IC50 | 21.3 µM
CCNC(=O)C1CC(C)CCC1C(C)C (centres unmarked) | TRPM8 | calcium signal | agonist |  |  | EC50 | 8.36 µM
Cc1ccc(C(=O)Nc2ccc(S(=O)(=O)O)c3cc(S(=O)(=O)O)cc(S(=O)(=O)O)c23)cc1NC(=O)c1cccc(NC(=O)Nc2cccc(C(=O)Nc3cc(C(=O)Nc4ccc(S(=O)(=O)O)c5cc(S(=O)(=O)O)cc(S(=O)(=O)O)c45)ccc3C)c2)c1 | Electrogenic aspartate/glutamate antiporter SLC25A13, mitochondrial (SLC25A13, Homo sapiens, UniProt Q9UJS0) | binding |  | ITC | pH 6.5 | Kd | 7.57 µM
CCOc1cccc(C2CC(=O)Nc3c2c(C)nn3-c2ccc3nncn3n2)c1 (centres unmarked) | DNA damage-binding protein 1 (DDB1, Homo sapiens, UniProt Q16531) | binding |  | SPR |  | Kd | 10 µM
O=C1NC(c2cccc([N+](=O)[O-])c2)=CCN1c1ccccc1O | TRPM8 | ion current | agonist | patch clamp |  | EC50 | 0.412 µM
CCCCC1OC(=O)c2ccccc21 (centres unmarked) | Vimentin (VIM, Homo sapiens, UniProt P08670) | binding |  | SPR |  | Kd | 3.42 µM
CNC(=O)c1ccccc1Nc1nc(Nc2ccc(N3CCNCC3)cc2)ncc1Cl | LATS2 | target engagement in cells |  | BRET |  | IC50 | 0.211 µM
COc1cc(/C=N/NC(=S)N/N=C\c2ccc(CCl)cc2)ccc1Oc1ccnc2cc(Cl)ccc12 | AKR1B1 | enzyme activity | inhibitor | absorbance |  | IC50 | 20.4 µM
CCCCCCCCCCCCCCCC(=O)O | CD36 | binding |  | SPR |  | Kd | 247 µM
COc1cc(/C=N/NC(=S)NN=Cc2sccc2C)ccc1Oc1ccnc2cc(Cl)ccc12 | AKR1B1 | enzyme activity | inhibitor | absorbance |  | IC50 | 15.9 µM
CCCCCCCCCP(=O)(C(C)C)C(C)C | TRPM8 | ion current | agonist | patch clamp |  | EC50 | 24.8 µM
NCCS(=O)(=O)O | Sodium- and chloride-dependent taurine transporter (SLC6A6, Homo sapiens, UniProt P31641) | binding |  | MST |  | Kd | 0.71 µM
